Measured values taken from ChEMBL document CHEMBL1795344, “Design, synthesis and antitumor evaluation of phenyl N-mustard-quinazoline conjugates” (Bioorg Med Chem, 2011).
The source made the active and inactive calls. The rule behind the calls is not given here.

How the values were obtained:
CCRF-CEM [1] = experiment: Ratio of IC50 for human taxol-resistant CCRF-CEM cells to IC50 for human CCRF-CEM cells; type: functional
CCRF-CEM [2] = experiment: Ratio of IC50 for human vinblastine-resistant CCRF-CEM cells to IC50 for human CCRF-CEM cells; type: functional
MX1 = experiment: Cytotoxicity against human MX1 cells after 72 hrs by SRB assay; type: functional, cell-based; conditions: MX1, 72 h
In short: (§1)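 MX-1 and HCT-116 solid tumor cells were exposed 72 h, with growth read by SRB staining on a microplate spectrophotometer. IC50 came from median-effect analysis of dose-effect data at six or seven concentrations.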

CCRF-CEM [3] = experiment: Cytotoxicity against human taxol-resistant CCRF-CEM cells after 72 hrs by XTT assay; type: functional, cell-based
In short: (§2)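 CCRF-CEM and its Taxol- and vinblastine-resistant sublines were incubated 72 h, then given phenazine methosulfate-XTT for 6 h at 37 °C. Absorbance was read at 450 and 630 nm. IC50 came from median-effect analysis of dose-effect data at six or seven concentrations.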

HCT-116 = experiment: Cytotoxicity against human HCT116 cells after 72 hrs by SRB assay; type: functional, cell-based; conditions: HCT-116, 72 h; in short: as §1
CCRF-CEM [4] = experiment: Cytotoxicity against human CCRF-CEM cells after 72 hrs by XTT assay; type: functional, cell-based; in short: as §2
CCRF-CEM [5] = experiment: Cytotoxicity against human vinblastine-resistant CCRF-CEM cells after 72 hrs by XTT assay; type: functional, cell-based; in short: as §2
[6] = Cytotoxicity against human H1299 cells after 72 hrs by Alamar blue assay; type: functional, cell-based; conditions: NCI-H1299, 72 h
In short: (§3)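 H1299 and PC3 cells were exposed 72 h, then given Alamar blue for 6 h at 37 °C. Absorbance was read at 570 and 600 nm. IC50 came from median-effect analysis of dose-effect data at six or seven concentrations.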

PC-3 = experiment: Cytotoxicity against human PC3 cells after 72 hrs by Alamar blue assay; type: functional, cell-based; conditions: PC-3, 72 h; in short: as §3
Nucleic Acid = experiment: Induction of pEGFP-N1 plasmid DNA interstrand cross-linking at 1 to 5 uM by alkaline agarose gel shift assay; type: nucleic-acid assay

Structure (SMILES) | Ratio IC50 (CCRF-CEM [1]) | Ratio IC50 (CCRF-CEM [2]) | IC50 (MX1) [µM] | IC50 (CCRF-CEM [3]) [µM] | IC50 (HCT-116) [µM] | IC50 (CCRF-CEM [4]) [µM] | IC50 (CCRF-CEM [5]) [µM] | IC50 [6] [µM] | IC50 (PC-3) [µM] | Activity (Nucleic Acid)
CC(=O)O[C@H]1C(=O)[C@@]2(C)[C@H]([C@H](OC(=O)c3ccccc3)[C@]3(O)C[C@H](OC(=O)[C@H](O)[C@@H](NC(=O)c4ccccc4)c4ccccc4)C(C)=C1C3(C)C)[C@]1(OC(C)=O)CO[C@@H]1C[C@@H]2O [PACLITAXEL] | 143 | 423 | – | – | – | – | – | – | – | –
O=C(Nc1ccc(N(CCCl)CCCl)cc1)Nc1ccc2ncnc(Nc3ccc(Cl)c(Cl)c3)c2c1 | 2.16 | 2.6 | 6.45 | 5.61 | 2.79 | 2.6 | 6.75 | – | – | –
O=C(Nc1ccc(N(CCCl)CCCl)cc1)Nc1ccc2ncnc(Nc3cccc(Br)c3)c2c1 | 4.82 | 2.76 | 6.92 | 4.58 | 2.17 | 0.95 | 2.62 | 8.04 | 10.1 | –
N[C@@H](Cc1ccc(N(CCCl)CCCl)cc1)C(=O)O | – | – | – | – | – | – | – | – | – | Active
O=C(Nc1ccc(N(CCCl)CCCl)cc1)Nc1ccc2ncnc(Nc3ccc(F)c(Br)c3)c2c1 | 1.64 | 1.77 | 7.1 | 4.4 | 5.99 | 2.68 | 4.74 | – | – | –
O=C(Nc1ccc(N(CCCl)CCCl)cc1)Nc1ccc2ncnc(Nc3ccc(OCc4ccccn4)c(Cl)c3)c2c1 | 3.24 | 1.88 | 4.62 | 4.58 | 2.22 | 1.41 | 2.65 | – | – | –
O=C(Nc1ccc(N(CCCl)CCCl)cc1)Nc1ccc2ncnc(Nc3ccc(Cl)c(C(F)(F)F)c3)c2c1 | 1.12 | 1.11 | 7.44 | 5.36 | 5.34 | 4.77 | 5.28 | – | – | –
O=C(Nc1ccc(N(CCCl)CCCl)cc1)Nc1ccc2ncnc(Nc3ccc(Br)cc3)c2c1 | 1.89 | 1.7 | 6.71 | 8.79 | 7.79 | 4.64 | 7.88 | – | – | –
O=C(Nc1ccc(N(CCCl)CCCl)cc1)Nc1ccc2ncnc(Nc3ccc(Oc4ccccc4)cc3)c2c1 | 1.67 | 2.28 | 8.47 | 7.99 | 12.4 | 4.77 | 10.9 | – | – | –
